Screens deposited in PubChem by several laboratories.
proKLK7 act: activators of human kallikrein-7 zymogen; hit rate 0.9% among 370,000; purified proKLK7, EDANS-DABCYL substrate fluorescence; 100% is mature enzyme control, 0% vehicle; activation, % at 7 µM; P49862;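 active = activation above the mean of all tested compounds plus 3 SD, computed per campaign excluding outliers beyond control limits, cut at about 13% in these data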
PLC-gamma1 inh: blocks human PLC-gamma1 enzyme activity. P19174. purified PLC-gamma1, fluorogenic substrate, fluorescence. inhibition, % at 12.2 µM. hit rate 0.84% among 370,000. AID 720700; in the data active = inhibition above about 9.5%
DDE Tn7 FP inh: inhibitors of Tn7 peptide binding to human fibrin DD(E) | P02675 | FP displacement of FITC-Tn7 peptide from fibrin DD(E); 0% = median of compound wells per plate | inhibition, % at 8.3 µM | hit rate 0.13% among 370,000 | AID 720508;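 active = inhibition above the mean of compounds falling within the control limits plus 3 SD of them, cut at about 14% in these data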;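 also: 0% = plate median of compound wells and 100% = 10 µM Aha-Tn7 peptide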
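Assay system: human fibrin DD(E) protein / Input: 2 µM fibrin DD(E) / Benchmarks: high control of 10 µM Aha-Tn7 peptide / Measured by: fluorescence polarization of the labelled Tn7 tracer / Medium: Tris buffer with calcium and detergent, pH 7.8 / Timing: 10 min compound pre-incubation, 3 h probe incubation at room temperature / Repeats: one replicate per compound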
PLCb3 inh: blocks human PLC-beta3 enzyme activity | hit rate 0.18% among 370,000 | Purified PLC-beta3, fluorogenic substrate, fluorescence | inhibition, % at 12.2 µM | AID 720704 | Q01970;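 also: 0% = median of compound wells on plate and 100% = full blocker control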
Target sequence (Q01970 whole entry, looked up): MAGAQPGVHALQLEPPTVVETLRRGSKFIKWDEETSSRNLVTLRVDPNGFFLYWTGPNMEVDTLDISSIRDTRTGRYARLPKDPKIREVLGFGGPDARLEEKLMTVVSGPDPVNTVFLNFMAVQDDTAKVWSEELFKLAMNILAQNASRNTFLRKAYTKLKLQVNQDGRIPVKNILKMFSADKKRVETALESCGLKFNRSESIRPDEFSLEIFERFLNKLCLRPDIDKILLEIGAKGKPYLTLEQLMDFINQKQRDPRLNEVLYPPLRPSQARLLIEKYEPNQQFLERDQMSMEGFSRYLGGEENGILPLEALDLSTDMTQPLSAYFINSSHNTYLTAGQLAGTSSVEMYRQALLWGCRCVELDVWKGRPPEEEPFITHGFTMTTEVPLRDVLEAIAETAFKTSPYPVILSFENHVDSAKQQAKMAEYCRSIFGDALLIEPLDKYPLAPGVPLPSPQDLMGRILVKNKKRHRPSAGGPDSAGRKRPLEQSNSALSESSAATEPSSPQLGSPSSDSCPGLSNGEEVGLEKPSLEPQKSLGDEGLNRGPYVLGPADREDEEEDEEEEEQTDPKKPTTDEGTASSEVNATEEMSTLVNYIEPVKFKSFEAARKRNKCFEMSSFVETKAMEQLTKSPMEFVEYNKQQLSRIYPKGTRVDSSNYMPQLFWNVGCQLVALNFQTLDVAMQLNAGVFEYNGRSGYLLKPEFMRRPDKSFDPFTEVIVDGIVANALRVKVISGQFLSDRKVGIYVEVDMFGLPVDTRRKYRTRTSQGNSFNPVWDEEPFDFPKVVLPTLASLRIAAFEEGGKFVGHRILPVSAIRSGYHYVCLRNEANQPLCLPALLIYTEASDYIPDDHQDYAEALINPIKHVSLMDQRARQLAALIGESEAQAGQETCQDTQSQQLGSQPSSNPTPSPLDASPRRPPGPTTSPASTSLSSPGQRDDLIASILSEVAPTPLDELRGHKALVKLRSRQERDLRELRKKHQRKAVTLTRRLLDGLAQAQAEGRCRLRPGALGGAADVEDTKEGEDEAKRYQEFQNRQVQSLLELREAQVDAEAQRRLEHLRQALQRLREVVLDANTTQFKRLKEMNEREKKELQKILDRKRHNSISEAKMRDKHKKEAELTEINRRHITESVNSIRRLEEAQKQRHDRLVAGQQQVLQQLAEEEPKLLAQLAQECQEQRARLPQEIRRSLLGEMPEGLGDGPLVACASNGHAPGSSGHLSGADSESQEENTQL
DDE Tn6 FP inh: inhibitors of Tn6 peptide binding to human fibrin DD(E). P02675. Fibrin DD(E) TRITC-Tn6 fluorescence polarization displacement. inhibition, % at 8.3 µM. hit rate 0.21% among 370,000. AID 720509;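 active = inhibition above a per-campaign cutoff: mean of compounds within control limits plus 3 SD, cut at about 15% in these data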;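 also: 0% = median of all compound wells on the plate and 100% = blocking peptide control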
CendR NRP1 mod: modulators of CendR peptide binding to human neuropilin-1; FAM-RPARPAR peptide binding to NRP-1, fluorescence polarization; hit rate 0.85% among 360,000; O14786; inhibition, % at 25 µM;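 active = inhibition or corrected inhibition above about 18%, plus a signal ratio from 0.5 to 1.5, limit read from the data, passing the limit was not always enough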
PLCgamma1 ctr: counter-screen for PLC-beta3 inhibitors: inhibitors of human PLC-gamma1. purified PLC-gamma1, fluorogenic substrate, fluorescence. inhibition, % at 12.3 µM. hit rate 3.1% among 3,300. shares compounds with PLC-gamma1 inh; in the data active = inhibition above about 9.5%
PLCb3 confirm: confirmation of human PLC-beta3 inhibitors | shares compounds with PLC-gamma1 inh | purified PLC-beta3, fluorogenic substrate fluorescence | inhibition, % at 12.3 µM | hit rate 1% among 3,300 | AID 743261
Numbers without * were called inactive. A selection: hits, their analogues and other compounds. The true share with any hit is near 3%. Rule as the data show it, unless noted: active = inhibition above about 11%; inactive = the rest.

Results for COc1ccc(-c2coc3cc(OC)ccc3c2=O)cc1 ?
proKLK7 act: 0; PLC-gamma1 inh: -6; DDE Tn7 FP inh: -1; PLCb3 inh: -6; DDE Tn6 FP inh: 5; CendR NRP1 mod: -1

How did CC(CC(=O)Nc1ccc2c(c1)c(=O)n(C)n2-c1ccccc1F)c1ccccc1 (configuration not stated) do in these assays?
proKLK7 act: -4; PLC-gamma1 inh: -224; DDE Tn7 FP inh: -3; PLCb3 inh: -305; DDE Tn6 FP inh: -3; CendR NRP1 mod: -21

Results for CC(C)NC(=O)C1(C)CCN1C/C=C/c1ccccc1 (configuration not stated) ?
proKLK7 act: 0; PLC-gamma1 inh: 12*; DDE Tn7 FP inh: -4; PLCb3 inh: 7; DDE Tn6 FP inh: 0; CendR NRP1 mod: -15; PLCgamma1 ctr: -8; PLCb3 confirm: -6

Results for CCCCCc1c(-c2cccc(Cl)c2)ncn1CCc1ccccc1OC ?
proKLK7 act: 1; PLC-gamma1 inh: 10*; DDE Tn7 FP inh: -2; PLCb3 inh: 6; DDE Tn6 FP inh: -2; CendR NRP1 mod: 23*; PLCgamma1 ctr: -4; PLCb3 confirm: -2

How did CN(Cc1ccccc1)C(=O)OCc1cn(Cc2ccc(F)c(F)c2)nn1 do in these assays?
proKLK7 act: 0; PLC-gamma1 inh: -2; DDE Tn7 FP inh: 4; PLCb3 inh: 1; DDE Tn6 FP inh: 2

Results for CCOc1ccc(NS(=O)(=O)c2ccc(OCC(=O)NCc3ccncc3)cc2)cc1 ?
proKLK7 act: 1; PLC-gamma1 inh: 1; DDE Tn7 FP inh: -2; PLCb3 inh: -6; DDE Tn6 FP inh: -4; CendR NRP1 mod: 13

Results for CCOC(=O)c1cnn(CCOC(=O)c2cccc(F)c2)c1NC(=O)c1cccc(F)c1 ?
proKLK7 act: 1; PLC-gamma1 inh: 12*; DDE Tn7 FP inh: -4; PLCb3 inh: 7; DDE Tn6 FP inh: 2; CendR NRP1 mod: 19; PLCgamma1 ctr: -6; PLCb3 confirm: -3

What do the screens show for `CCOC(=O)N1CCN(C(=O)CCN2C(=O)/C(=C\c3ccc(OC)c(OC)c3)SC2=S)CC1`?
proKLK7 act: -1; PLC-gamma1 inh: -1; DDE Tn7 FP inh: 4; PLCb3 inh: 1; DDE Tn6 FP inh: -2; CendR NRP1 mod: -12

Results for COc1ccc([N+](=O)[O-])cc1NC(=S)NC(NC(=O)C(c1ccccc1)c1ccccc1)C(Cl)(Cl)Cl (configuration not stated) ?
proKLK7 act: 0; PLC-gamma1 inh: 12*; DDE Tn7 FP inh: -6; PLCb3 inh: 8; DDE Tn6 FP inh: 1; CendR NRP1 mod: 2; PLCgamma1 ctr: -4; PLCb3 confirm: -1

How did COc1cccc(NC(=O)c2ccccc2Oc2ccccc2)c1 do in these assays?
proKLK7 act: 0; PLC-gamma1 inh: 9.8*; DDE Tn7 FP inh: -3; PLCb3 inh: -5; DDE Tn6 FP inh: 6; CendR NRP1 mod: -4; PLCgamma1 ctr: -10; PLCb3 confirm: -8

How did CC(C(=O)O)N1C(=O)/C(=C/C=C/c2ccco2)SC1=S (configuration not stated) do in these assays?
proKLK7 act: 1; PLC-gamma1 inh: 37*; DDE Tn7 FP inh: 1; PLCb3 inh: -3; DDE Tn6 FP inh: -3; CendR NRP1 mod: -82; PLCgamma1 ctr: 20*; PLCb3 confirm: -14

How did Cc1ccc(NC(=O)CSc2nnc(-c3cccnc3)n2Cc2ccco2)cc1C do in these assays?
proKLK7 act: 0; PLC-gamma1 inh: -2; DDE Tn7 FP inh: -1; PLCb3 inh: -2; DDE Tn6 FP inh: 6

Results for Cc1ccccc1NC(=O)Nc1ccc(C(F)(F)F)cc1 ?
proKLK7 act: 1; PLC-gamma1 inh: 13*; DDE Tn7 FP inh: -3; PLCb3 inh: 12*; DDE Tn6 FP inh: -9; CendR NRP1 mod: -8; PLCgamma1 ctr: 1; PLCb3 confirm: 2

Results for COc1ccc([C@@H]2C[C@@H](c3ccccc3)Oc3cc(C)cc(C)c32)cc1 ?
proKLK7 act: -1; PLC-gamma1 inh: 2; DDE Tn7 FP inh: 2; PLCb3 inh: -2; DDE Tn6 FP inh: 3; CendR NRP1 mod: 14

How did CS(=O)(=O)N(CC(=O)Nc1ccccc1C(=O)N1CCCC1)c1ccc2c(c1)OCO2 do in these assays?
proKLK7 act: 0; PLC-gamma1 inh: 9.6*; DDE Tn7 FP inh: -5; PLCb3 inh: 3; DDE Tn6 FP inh: 2; CendR NRP1 mod: -66; PLCgamma1 ctr: 8; PLCb3 confirm: 0

Results for c1ccc(Cn2c(SC3CCCCC3)nnc2-c2cccnc2)cc1 ?
proKLK7 act: 0; PLC-gamma1 inh: 0; DDE Tn7 FP inh: -5; PLCb3 inh: -1; DDE Tn6 FP inh: 6

What do the screens show for `COc1ccc(C2SCC(=O)N2CCCN(C)C)cc1` (configuration not stated)?
proKLK7 act: -1; PLC-gamma1 inh: 8; DDE Tn7 FP inh: 1; PLCb3 inh: 13*; DDE Tn6 FP inh: 2; CendR NRP1 mod: 4; PLCgamma1 ctr: -5; PLCb3 confirm: 0

How did O=C(COC(=O)c1cccc(S(=O)(=O)N2CCCCCC2)c1)Nc1ccccc1C(F)(F)F do in these assays?
proKLK7 act: 0; PLC-gamma1 inh: 0; DDE Tn7 FP inh: -1; PLCb3 inh: 2; DDE Tn6 FP inh: -3; CendR NRP1 mod: -5

What do the screens show for `O=C(Nc1ccc(Cl)cc1Cl)O[C@@H]1CC[C@@]23CCCN2C(=O)CCC[C@H]3C1`?
PLC-gamma1 inh: 3; DDE Tn7 FP inh: 2; PLCb3 inh: -4; DDE Tn6 FP inh: -2

Results for FC(F)(F)c1cccc(Oc2ccc3c(C(F)(F)F)cc(C(F)(F)F)nc3n2)c1 ?
proKLK7 act: 0; PLC-gamma1 inh: -1; DDE Tn7 FP inh: -5; PLCb3 inh: 4; DDE Tn6 FP inh: 4; CendR NRP1 mod: -2

Results for COc1ccc(CN(C)C(=O)c2ccc(NS(=O)(=O)c3ccc4[nH]c(=O)[nH]c4c3)cc2)c(OC)c1 ?
proKLK7 act: 0; PLC-gamma1 inh: 15*; DDE Tn7 FP inh: 2; PLCb3 inh: -2; DDE Tn6 FP inh: 1; CendR NRP1 mod: 8; PLCgamma1 ctr: 1; PLCb3 confirm: -5

How did CCOc1cc(/C=N/Nc2nnc(C)n2N)ccc1O do in these assays?
proKLK7 act: -1; PLC-gamma1 inh: 20*; DDE Tn7 FP inh: -2; PLCb3 inh: 5; DDE Tn6 FP inh: 2; CendR NRP1 mod: 1; PLCgamma1 ctr: -5; PLCb3 confirm: -1

How did O=C(COC(=O)c1cccs1)NCc1ccc2c(c1)OCO2 do in these assays?
proKLK7 act: 1; PLC-gamma1 inh: 10*; DDE Tn7 FP inh: 2; PLCb3 inh: 2; DDE Tn6 FP inh: 3; CendR NRP1 mod: 1; PLCgamma1 ctr: -6; PLCb3 confirm: -3

What do the screens show for `CCOc1cc(CNCCc2ccc(S(N)(=O)=O)cc2)ccc1OCc1ccc(Cl)cc1`?
proKLK7 act: 0; PLC-gamma1 inh: 21*; DDE Tn7 FP inh: -4; PLCb3 inh: 9; DDE Tn6 FP inh: -1; CendR NRP1 mod: -9; PLCgamma1 ctr: 3; PLCb3 confirm: 2

How did COc1ccc(NS(=O)(=O)c2cccc(C(=O)NNC(=O)COc3ccccc3)c2)cc1 do in these assays?
proKLK7 act: 0; PLC-gamma1 inh: 9.6*; DDE Tn7 FP inh: -3; PLCb3 inh: -3; DDE Tn6 FP inh: -5; CendR NRP1 mod: 4; PLCgamma1 ctr: -8; PLCb3 confirm: -260
